For 18 compounds, inhibition and IC50 results are on record in ChEMBL document CHEMBL1154726, “Exploring the effect of 2,3,4-trimethoxy-phenyl moiety as a component of indolephenstatins” (Eur J Med Chem, 2010).

The species entered for experiment [1] is Bos taurus. In words: Inhibition of calf brain tubulin polymerization at 20 uM after 20 mins. An outline of the steps:
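Single-concentration screen of tubulin assembly using calf brain MTP at 1.0 mg/mL in 0.1 M MES, 1 mM EGTA, 1 mM MgCl2, 1 mM β-ME, 1.5 mM GTP, pH 6.7, 4% DMSO, with a no-ligand control. Samples were preincubated 30 min at 20 °C and 10 min on ice, then warmed from 4 °C to 37 °C.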

Another experiment has as its system HL-60. Description: Cytotoxicity against human HL60 cells after 72 hrs by XTT assay. To be noted: HL-60, 72 h. Type of experiment: functional, cell-based. Put shortly:
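XTT proliferation assay. Adherent cells were seeded and left 24 h at 37 °C in humidified 5% CO2/95% air to attach. HL-60 cells were seeded at 3 × 10³ cells/well. Cells were exposed to a range of compound concentrations for 72 h under the same atmosphere, then incubated a further 4 h. Formazan was read at 490 nm against a 655 nm reference. IC50 is the concentration giving 50% inhibition of proliferation.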
In general terms: Formazan colour is commonly taken as a measure of viable cells.

The subject of the next experiment is HeLa. Description: Cytotoxicity against human HeLa cells after 72 hrs by XTT assay. Type of experiment: functional, cell-based.
The next experiment deals with HT-29. In words: Cytotoxicity against human HT-29 cells after 72 hrs by XTT assay. The note with it: HT-29, 72 h. Type of experiment: functional, cell-based.
The next experiment concerns A549. Description: Cytotoxicity against human A549 cells after 72 hrs by XTT assay. The experiment is classed as functional, cell-based. To be noted: A549, 72 h.
The species named for experiment [2] is Bos taurus. In words: Inhibition of calf brain tubulin polymerization at 30 uM after 20 mins. Put shortly:
(§1)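 Single-concentration screen of tubulin assembly using calf brain MTP at 1.0 mg/mL in 0.1 M MES, 1 mM EGTA, 1 mM MgCl2, 1 mM β-ME, 1.5 mM GTP, pH 6.7, 4% DMSO, with a no-ligand control. Samples were preincubated 30 min at 20 °C and 10 min on ice, then warmed from 4 °C to 37 °C. Percent inhibition of the turbidity increase was taken after 20 min.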

A short description of experiment [3]: Inhibition of calf brain tubulin polymerization after 20 mins. The arrangement: species or system Bos taurus. An outline of the steps:
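Microtubule protein was purified from calf brain by two cycles of temperature-dependent assembly/disassembly. Assay mix: 1.0 mg/mL MTP in 0.1 M MES, 1 mM EGTA, 1 mM MgCl2, 1 mM β-ME, 1.5 mM GTP, pH 6.7, 4% DMSO, with a no-ligand control. Samples were preincubated 30 min at 20 °C, chilled 10 min on ice, then assembled by a shift from 4 °C to 37 °C and followed by turbidity. IC50 at 20 min came from exponential fits of TPI% versus concentration, with ≥2 independent experiments on different MTP preparations.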

Experiment [4] is filed under the species Bos taurus. In words: Inhibition of calf brain tubulin polymerization at 40 uM after 20 mins. An outline of the steps:
as §1

The structures appear in SMILES notation. Where only a bound is given, the exact number is not on record here.

A word on the inhibition: it is the change of the read-out against control, counted positive when it falls. Low values mean little suppression, high ones strong suppression. On to `COc1ccc(C(=O)c2ccc(OC)c(OC)c2OC)cc1O`, for which the inhibition in the experiment listed under Bos taurus [1] amounted to 19%.

A word on the IC50: it is the concentration at which inhibition is half-maximal. A higher IC50 goes with weaker potency in that assay. Turning to `COc1ccc(/C(=N\N)c2ccc3c(ccn3C)c2)c(OC)c1OC`, the IC50 in the experiment on HL-60 was 2 µM; in the experiment with HeLa it was 2 µM; with HT-29, 2 µM; in the experiment with A549, more than 10 µM. In the experiment filed under Bos taurus [1], this compound registered an inhibition of 25%.

Consider `CCn1ccc2cc(/C(=N/N)c3ccc(OC)c(OC)c3OC)ccc21`, for which the figures for the IC50 with HL-60, in the experiment with HT-29 and in the experiment with A549 were 2 µM, more than 10 µM and more than 10 µM, respectively. This compound had an inhibition in the experiment filed under Bos taurus [1] of 12%.

For `COc1ccc(/C(=N\OC(C)=O)c2ccc3c(ccn3C)c2)c(OC)c1OC`, the IC50 with HL-60 is 0.58 µM; with HeLa, 1 µM; with HT-29, 1.5 µM; with A549, more than 10 µM. This compound also came in with an inhibition in the experiment filed under Bos taurus [2] of 20%.

Turning to `COc1ccc(/C(=N\NC(C)=O)c2ccc3c(ccn3C)c2)c(OC)c1OC`, the IC50 with HL-60 is 2 µM; in the experiment with HeLa, 1 µM; in the experiment with HT-29, 2 µM; in the experiment on A549 it was more than 10 µM. For the same compound, the inhibition in the experiment listed under Bos taurus [1] was found to be 22%.

Consider `CCn1ccc2cc(C(O)c3ccc(OC)c(OC)c3OC)ccc21` (configuration not stated), for which the IC50 in the experiment on HL-60 is more than 10 µM; in the experiment on HeLa, less than 1 µM; with HT-29, more than 10 µM; in the experiment on A549, more than 10 µM. This compound also showed an inhibition in the experiment listed under Bos taurus [1] of -0%.

Turning to `CCn1ccc2cc(/C(=N\NC)c3ccc(OC)c(OC)c3OC)ccc21`, the 50% inhibitory concentration (IC50) worked out at 0.29 µM with HeLa, 1.2 µM in the experiment on HT-29 and 1.9 µM with A549. This compound also returned an inhibition in the experiment filed under Bos taurus [2] of 17%.

Consider `COc1ccc(C(O)c2ccc3c(ccn3C)c2)c(OC)c1OC` (configuration not stated), for which the IC50 in the experiment with HeLa was 2.4 µM; in the experiment with A549, more than 10 µM. The compound also displayed an inhibition in the experiment filed under Bos taurus [1] of 9%.

As to `CCn1ccc2cc(/C(=N/NC(C)=O)c3ccc(OC)c(OC)c3OC)ccc21`, the inhibition in the experiment filed under Bos taurus [1] is 5%.

For the compound `COc1ccc(/C(=N\O)c2ccc3c(ccn3C)c2)c(OC)c1OC`, the IC50 with HeLa was 0.076 µM; with HT-29, 0.27 µM; in experiment [3], 9 µM; with A549, 1 µM. The compound also registered an inhibition in the experiment filed under Bos taurus [2] of 82%.

For `CN/N=C(/c1ccc2c(ccn2C)c1)c1ccc(OC)c(OC)c1OC`, the IC50 in the experiment with HL-60 is 1 µM; in the experiment with HeLa it was 1 µM; in the experiment with HT-29, 2 µM; in the experiment on A549, more than 10 µM. In the experiment filed under Bos taurus [1], this compound registered an inhibition of -0%.

For `COc1ccc(/C=C\c2cc(OC)c(OC)c(OC)c2)cc1O` [COMBRETASTATIN A4], the IC50 in experiment [3] is 3 µM.

As for `CCn1ccc2cc(C(=O)c3ccc(OC)c(OC)c3OC)ccc21`, the IC50 was 5 µM in the experiment with HL-60; 0.42 µM in the experiment with HeLa; 2 µM in the experiment with HT-29; 5.6 µM in experiment [3]; more than 10 µM in the experiment with A549. This compound gave an inhibition in the experiment filed under Bos taurus [1] of 47%.

For `CCn1ccc2cc(/C(=N/O)c3ccc(OC)c(OC)c3OC)ccc21`, the IC50 with HL-60 was 2 µM; in the experiment with HeLa it was 2 µM; in the experiment on HT-29, 2 µM; in experiment [3], 43.1 µM; with A549, more than 10 µM. Moreover, in the experiment filed under Bos taurus [2], the inhibition stood at 52%.

`COc1cc(C(=O)c2ccc3c(ccn3C)c2)cc(OC)c1OC`: the IC50 in experiment [3] was 6.9 µM. In addition, the inhibition in the experiment filed under Bos taurus [4] was found to be 98%.

Compound `CCn1ccc2cc(/C(=N/OC(C)=O)c3ccc(OC)c(OC)c3OC)ccc21` displayed an inhibition in the experiment listed under Bos taurus [1] of 29%.

On to `COc1ccc(C(=O)c2cc(OC)c(OC)c(OC)c2)cc1O` [PHENSTATIN], for which the values for the IC50 (with HL-60; in experiment [3]) were 0.03 µM and 2.5 µM, respectively. For the same compound, the inhibition in the experiment listed under Bos taurus [1] is 97%.

`COc1ccc(C(=O)c2ccc3c(ccn3C)c2)c(OC)c1OC`: the IC50 in the experiment with HeLa stood at 0.017 µM; in the experiment on HT-29, 0.021 µM; in experiment [3] it was 0.4 µM; in the experiment on A549 it was 0.51 µM. Further, the inhibition in the experiment listed under Bos taurus [1] came to 98%.
